SR-BI HDL uptake: inhibitors of mouse SR-BI mediated HDL lipid uptake | 0.96% of 320,000 active | ldlA[mSR-BI] CHO cells, DiI-HDL uptake fluorescence, 3 h | inhibition, % at 12.5 µM;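 active = mean replicate inhibition of at least 70% and a set share of replicates each scoring 70 or more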;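 note: 0% = median of neutral control wells and 100% = median of positive control wells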
MIN6 prolif: induces beta-cell replication in MIN6 cells; proliferation, % at 10 µM; AID 2380; 0.29% of 330,000 active; MIN6 cells proliferation, ATPlite luminescence, 48 h; cells starved in 0.2% serum; 100% = growth in 10% serum;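 active = compounds whose signal lies at least 3.5 SD above the mean of all wells on their plate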;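 note: 0% = DMSO-treated cells in low-serum medium and 100% = 10% serum control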
HTR2A ag: mouse HTR2A agonism via beta-arrestin recruitment; 0.66% of 360,000 active; activation, % at 7.6 µM; CHO-K1 mHTR2A beta-arrestin complementation, luminescence; percent of 30 µM serotonin response; P35363;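 active = activation above a run cutoff, the mean activation of all tested compounds plus 3 SD, cut at about 14% in these data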;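 note: 0% = plate median of compound wells and 100% = 30 µM serotonin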
Target sequence (P35363 whole entry, looked up): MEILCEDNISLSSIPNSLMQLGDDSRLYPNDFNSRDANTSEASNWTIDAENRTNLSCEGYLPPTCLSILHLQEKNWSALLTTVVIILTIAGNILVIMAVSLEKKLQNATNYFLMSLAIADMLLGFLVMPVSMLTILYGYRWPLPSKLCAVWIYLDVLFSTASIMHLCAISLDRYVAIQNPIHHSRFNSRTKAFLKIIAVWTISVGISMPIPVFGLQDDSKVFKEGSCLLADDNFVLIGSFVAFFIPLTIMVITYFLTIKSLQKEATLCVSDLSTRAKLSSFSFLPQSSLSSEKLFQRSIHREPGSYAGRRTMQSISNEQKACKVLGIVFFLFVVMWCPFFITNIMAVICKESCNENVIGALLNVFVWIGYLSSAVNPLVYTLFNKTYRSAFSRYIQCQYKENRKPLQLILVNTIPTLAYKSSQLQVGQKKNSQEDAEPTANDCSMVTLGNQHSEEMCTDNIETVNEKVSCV
Insulin prom up: MIN6 insulin promoter up-regulation; MIN6 insulin promoter-GFP reporter, high-content imaging; stronger effect = higher value; z-score at 5 µM; 0.3% of 190,000 active; AID 1625;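 active = z-score above 3 at 5 µM with at least 500 cells counted in the well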
Calb FLC: affects C. albicans growth with fluconazole | C. albicans CaCi-2 + fluconazole, Alamar Blue growth, 48 h | growth inhibition, % (no concentration beside the values) | 0.57% of 300,000 active | AID 1979;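 active = growth inhibition above about 58% in most replicates, limit read from the data, passing the limit was not always enough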;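 note: all wells also contain fluconazole at 8 µg/ml as a sub-toxic cotreatment; 0% = median of DMSO wells and 100% = median of geldanamycin control wells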
SR-BI uptake up: SR-BI HDL lipid transfer activation. CHO ldlA[mSR-BI] cells, DiI-HDL uptake fluorescence, 3 h; 100 = double the neutral-control signal. activation, % at 12.5 µM. 0.096% of 320,000 active. AID 504775;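 active = mean replicate activation of at least 60% and every replicate at or above 60%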;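 note: 0% = median plate neutral-control signal and 100% = twice that signal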
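Material – SR-BI-overexpressing, LDLR-lacking CHO cells · Medium – BSA-supplemented, HEPES-buffered Ham's F12, pH 7.4 · Doses – single concentration · Times – compound with DiI-HDL co-incubation, 3 h at 37 °C · Measured by – bottom-read fluorescence, 550/595 nm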
The depositor's hits bear a star; u = inconclusive; x = no result shown. The list is not random: actives were taken first. Their share in the collection is about 2.4%.

SMILES | SR-BI HDL uptake | MIN6 prolif | HTR2A ag | Insulin prom up | Calb FLC | SR-BI uptake up
CSc1ccccc1NC(=O)CN(Cc1ccccc1)S(C)(=O)=O | 75.2* | 4.4 | 1.6 | 0.1 | 10.8 | -75.2
Cc1ccc(C(=O)C[n+]2cc(-c3ccc(C)cc3)n3c2CCCCC3)cc1 | -5.7 | -6.1 | -5.8 | u | 87.5* | 5.7
O=C(O)c1cc(-n2[nH]c(=O)c3ccccc3c2=O)ccc1Cl | 2.4 | -0.8 | 4.2 | x | -2.5 | -2.4
O=C(/C=C\c1ccc2c(c1)OCO2)Nc1c2c(nn1-c1ccc(Cl)cc1)CSC2 | 74.6* | -3.6 | -6.0 | 0.64 | 12.9 | -74.6
CC(=O)Nc1ccc(-c2cc(-c3ccccc3)nc(-c3ccccc3)n2)cc1 | 44.7 | -4.3 | -1.1 | x | -4.5 | -44.7
O=S(=O)(Nc1nc(-c2sccc2Cl)cs1)c1cc(Cl)ccc1Cl | -6.3 | -6.1 | 19.6* | x | 65.1 | 6.3
Cc1cc(C)c(S(=O)(=O)NCCCn2ccnc2)cc1C | -5.7 | -2.3 | -2.4 | x | 1.7 | 5.7
COCCSc1nnc(NC(=O)CCS(=O)(=O)c2ccccc2)s1 | x | -2.3 | -4.4 | x | 88.2* | x
C=CCNC(=S)N/N=C/c1ccc(-c2ccc(Br)cc2)o1 | 81.7* | 0.0 | 1.2 | -0.1 | -4.9 | -81.7
O=C(Nc1ccc(N2CCCCC2)cc1)c1cccnc1 | 2.7 | -3.0 | -0.2 | 3.44* | 0.1 | -2.7
CC(C)C(NC(=O)C12CC3CC(CC(C3)C1)C2)C(=O)N/N=C/C1=C(N2CCOCC2)C(=C\c2cccc([N+](=O)[O-])c2)/CC1 (configuration not stated) | 84.8* | 0.0 | 0.8 | -0.18 | -3.7 | -84.7
Cc1ccc(/C([O-])=C(/C(=S)NCc2ccccc2)[n+]2cccc(CO)c2)cc1[N+](=O)[O-] | 1.7 | x | -2.6 | 1.34 | x | -1.7
CN(CC(=O)Nc1cccc(F)c1)C(=O)c1cccc(S(=O)(=O)N2CC3(C)CC2CC(C)(C)C3)c1 (configuration not stated) | 0.0 | -4.3 | -6.5 | x | 1.8 | 0.0
Cc1n[nH]c(=S)n(NC(=O)/C=C/C(=O)Nn2c(=S)[nH]nc(C)c2=O)c1=O | -2.0 | x | 0.1 | 0.93 | -7.3 | 2.0
COc1ccc(N/C=C/C(=O)c2cc(OC)c(OC)c(OC)c2)cc1 | 72.1* | -4.0 | -0.9 | x | -14.0 | -72.1
Cc1ccc(N(CC(=O)NCc2ccccn2)S(=O)(=O)c2ccccc2)cc1Cl | -7.2 | -2.9 | -3.9 | x | 35.4 | 7.2
CC(NC(=O)Nc1ccccc1F)C(C)(C)C (configuration not stated) | -10.7 | -1.6 | 1.5 | -0.44 | 58.4* | 10.7
COc1ccc(OC)c(NC(=O)c2c3c(nc4ccccc24)CCC3)c1 | u | 3.6 | -4.8 | x | 65.8* | -72.8
CCOC(=O)c1cc2nc(Nc3ccc(OC)cc3)sc2s1 | 72.3* | -3.2 | -8.8 | -0.33 | x | -72.3
O=C1CC(N2CCN(Cc3ccccc3)CC2)C(=O)N1c1ccccc1 (configuration not stated) | -0.3 | -3.0 | 2.9 | -0.8 | -8.4 | 0.3
CCOc1ccc(C(=O)n2cc(C(=O)OC)c3ccccc32)cc1OCC | 81.4* | -1.7 | 12.4 | x | 4.1 | -81.4
CCn1c(NC(=O)c2cccs2)nc2ccccc21 | x | -1.9 | -3.3 | 0.05 | 78.1* | x
CCC(=O)Nc1ccc(-c2cc(-c3ccccc3)nc(-c3ccc(NC(=O)CC)cc3)n2)cc1 | -102.6 | -3.9 | -2.5 | -2.07 | 6.4 | 102.6*
CS(=O)(=O)c1cccc(NC(=O)c2ccc(Cl)c(Cl)c2)c1 | 83.3* | -2.0 | -2.2 | -0.88 | 4.2 | -83.3
CC1Sc2ccc(S(=O)(=O)N3CCC(C(=O)NCC(C)c4ccccc4)CC3)cc2NC1=O (configuration not stated) | -132.7 | -1.4 | -0.6 | x | -9.6 | 132.7*
CNC[C@H]1OCc2ccccc2-c2ccccc2C(=O)N([C@@H](C)CO)C[C@H]1C | x | x | 2.6 | x | x | x
CCNC(=O)C1(C)CCCN(Cc2cccc(Oc3ccccc3)c2)C1 (configuration not stated) | x | x | -4.6 | x | x | x
OCc1ccc(O)c2ncccc12 | -34.0 | -6.6 | -0.3 | u | 106.8* | 34.0
CCOC(=O)c1ccc(-c2ccc(/C=N/NC(=O)c3cncc(Br)c3)o2)cc1 | x | -4.7 | 6.0 | 0.81 | -6.3 | x

Assay outcomes from PubChem BioAssay.
